These results are taken from ChEMBL document CHEMBL3616405 (J Med Chem, 2015).

Bounds are passed on as bounds.

Data set [1] has as its system Mus musculus. Description: Antihyperglycaemic activity in sc dosed db/db mouse assessed as reduction of blood glucose level by glucose oxidase method. The class given is functional, organism-based. The method, boiled down: (§1)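 Male db/db mice (10–12 weeks old, blood glucose above 10 mM), group-housed, fed chow and acidified water ad libitum. Doses of 0.3–100 nmol/kg were given s.c. at 6 mL/kg in 50 mM phosphate with 0.05% Tween 80, pH 8. Tail-tip capillary blood glucose was measured by glucose oxidase at 0, 1, 2, 3, 6, 24 and 48 h. […] Values are mean ± SEM.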

Data set [2] concerns Mus musculus. The data set is described as follows: Antiobesity activity in sc dosed db/db mouse assessed as reduction of body weight. The class given is functional, organism-based.
The target of another data set is Albumin (Homo sapiens, UniProt P02768). The data set is described as follows: Binding affinity to human serum albumin at 100 uM by analytical ultracentrifugation analysis relative to liraglutide. The class given is ADME. The conditions noted are these: isolated protein. The method, boiled down: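 Sedimentation-velocity analytical ultracentrifugation of 100 μM analogue with 10 μM purified monomeric HSA in PBS, pH 7.4, at 20 °C and 40 000 rpm, read at 250 nm. Free fraction Φ = c_free/(c_tot − c_HSA). Three experiments were averaged, with SD.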
Sequence of Albumin (P02768 whole entry): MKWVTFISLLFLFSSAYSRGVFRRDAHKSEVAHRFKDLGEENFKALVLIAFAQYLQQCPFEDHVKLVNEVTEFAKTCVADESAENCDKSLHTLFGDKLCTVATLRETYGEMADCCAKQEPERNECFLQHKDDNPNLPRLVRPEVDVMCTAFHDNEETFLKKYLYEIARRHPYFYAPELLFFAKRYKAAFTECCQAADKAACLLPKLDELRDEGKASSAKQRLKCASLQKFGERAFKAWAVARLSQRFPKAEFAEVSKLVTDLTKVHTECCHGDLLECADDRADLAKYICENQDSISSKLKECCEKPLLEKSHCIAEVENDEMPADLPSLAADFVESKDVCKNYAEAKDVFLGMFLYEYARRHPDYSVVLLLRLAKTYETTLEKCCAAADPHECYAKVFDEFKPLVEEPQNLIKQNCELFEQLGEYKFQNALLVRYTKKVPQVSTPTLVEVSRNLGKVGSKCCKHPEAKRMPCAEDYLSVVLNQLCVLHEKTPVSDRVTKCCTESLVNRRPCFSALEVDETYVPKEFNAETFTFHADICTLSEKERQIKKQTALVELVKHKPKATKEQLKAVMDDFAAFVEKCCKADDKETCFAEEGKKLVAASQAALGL

The nature of data set [3]: Apparent volume of distribution in Gottingen mini pig at 0.5 nmol/kg, iv. The class given is ADME, organism-based, Sus scrofa. Conditions: Gottingen minipig, in vivo, read-out: Vz; call rule not given here. In a few lines: (§2)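 Göttingen mini-pigs received a single i.v. or s.c. dose, sized to individual body weight. Twelve blood samples were taken up to 288 h into ice-cooled EDTA tubes, then centrifuged at 4 °C. Plasma was frozen until GLP-1 analogue was measured by ELISA or LC/MS. Cl, Vz, T1/2, Tmax, MRT and F came from noncompartmental analysis.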

Data set [4] in a line: Bioavailability in Gottingen mini pig at 1 nmol/kg, sc. The class given is ADME, organism-based, Sus scrofa. Conditions: Gottingen minipig, in vivo. The method, boiled down:
as §2

Data set [5] can be described thus: Clearance in Gottingen mini pig at 0.5 nmol/kg, iv. Conditions: Gottingen minipig, in vivo. It is filed as ADME, organism-based, Sus scrofa. In a few lines:
as §2

Data set [6] in a line: Mean residence time in Gottingen mini pig at 1 nmol/kg, sc. It is filed as ADME, organism-based, Sus scrofa. The conditions noted are these: Gottingen minipig, in vivo. In a few lines: as §2
A short description of data set [7]: Half life in Gottingen mini pig at 0.5 nmol/kg, iv. The class given is ADME, organism-based, Sus scrofa. Conditions: Gottingen minipig, in vivo. The method, boiled down: as §2
Data set [8] deals with Sus scrofa. Description: Half life in Gottingen mini pig at 2 nmol/kg, iv. It is filed as ADME, organism-based. The conditions noted are these: in vivo. In a few lines: as §2
Data set [9] has as its target Mus musculus. The data set is described as follows: Antihyperglycaemic activity in sc dosed db/db mouse assessed as reduction of blood glucose level up to 48 hrs by glucose oxidase method. The class given is functional, organism-based. The method, boiled down: as §1
In data set [10] the test system is Sus scrofa. Description: Bioavailability in Gottingen mini pig at 2 nmol/kg, sc. The class given is ADME, organism-based. Conditions: in vivo. The method, boiled down: as §2
Data set [11] deals with Sus scrofa. The data set is described as follows: Mean residence time in Gottingen mini pig at 2 nmol/kg, sc. The class given is ADME, organism-based. Conditions: in vivo. The method, boiled down:
as §2

A further data set is filed under the species Homo sapiens. The data set is described as follows: Half life in human. It is filed as ADME, organism-based. Conditions: in vivo.
In data set [12] the test system is Sus scrofa. Description: Apparent volume of distribution in Gottingen mini pig at 2 nmol/kg, iv. Conditions: in vivo. It is filed as ADME, organism-based. In a few lines:
as §2

For data set [13], the system named is Sus scrofa. Description: Tmax in Gottingen mini pig at 2 nmol/kg, sc. The class given is ADME, organism-based. The conditions noted are these: in vivo. In a few lines:
as §2

The subject of data set [14] is Sus scrofa. The data set is described as follows: Clearance in Gottingen mini pig at 2 nmol/kg, iv. It is filed as ADME, organism-based. Conditions: in vivo. In a few lines:
as §2

For data set [15], the target named is T1, Glucagon-like peptide 1 receptor (Homo sapiens, UniProt P43220). Description: Agonist activity at human GLP1 receptor expressed in BHK cells after 3 hrs by CRE firefly luciferase reporter gene assay in absence of human serum albumin. It is filed as functional, cell-based.
T1 sequence (P43220 whole entry): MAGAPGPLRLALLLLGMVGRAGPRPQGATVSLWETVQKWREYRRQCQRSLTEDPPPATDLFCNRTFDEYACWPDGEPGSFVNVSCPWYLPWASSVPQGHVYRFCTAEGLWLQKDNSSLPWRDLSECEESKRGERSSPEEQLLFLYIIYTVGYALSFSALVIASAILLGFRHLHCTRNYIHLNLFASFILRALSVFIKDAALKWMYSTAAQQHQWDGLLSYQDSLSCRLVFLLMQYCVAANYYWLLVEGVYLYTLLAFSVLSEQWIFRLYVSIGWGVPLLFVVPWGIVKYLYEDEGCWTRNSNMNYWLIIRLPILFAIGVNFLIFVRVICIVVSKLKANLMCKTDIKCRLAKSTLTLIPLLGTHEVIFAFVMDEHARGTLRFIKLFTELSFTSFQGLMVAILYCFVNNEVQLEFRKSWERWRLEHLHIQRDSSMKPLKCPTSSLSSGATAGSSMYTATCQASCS
Data set [16] addresses T1, Glucagon-like peptide 1 receptor. Description: Displacement of [125I]-GLP1 from human GLP1 receptor expressed in BHK cells after 2 hrs in presence of 2% human serum albumin. The class given is cell-based.
Data set [17] has the same target. Description: Displacement of [125I]-GLP1 from human GLP1 receptor expressed in BHK cells after 2 hrs in absence of human serum albumin. The class given is cell-based.

As to SEMAGLUTIDE [listing 1 of 2 here], the Activity result in the data set on Mus musculus [1] and in the data set with Mus musculus [2] was “Dose-dependent effect” throughout.

With `CC[C@H](C)[C@H](NC(=O)[C@H](Cc1ccccc1)NC(=O)[C@H](CCC(=O)O)NC(=O)[C@H](CCCCNC(=O)COCCOCCNC(=O)COCCOCCNC(=O)CC[C@H](NC(=O)CCCCCCCCCCCCCCCCC(=O)O)C(=O)O)NC(=O)[C@H](C)NC(=O)[C@H](C)NC(=O)[C@H](CCC(N)=O)NC(=O)CNC(=O)[C@H](CCC(=O)O)NC(=O)[C@H](CC(C)C)NC(=O)[C@H](Cc1ccc(O)cc1)NC(=O)[C@H](CO)NC(=O)[C@H](CO)NC(=O)[C@@H](NC(=O)[C@H](CC(=O)O)NC(=O)[C@H](CO)NC(=O)[C@@H](NC(=O)[C@H](Cc1ccccc1)NC(=O)[C@@H](NC(=O)CNC(=O)[C@H](CCC(=O)O)NC(=O)[C@H](C)NC(=O)[C@@H](N)Cc1c[nH]cn1)[C@@H](C)O)[C@@H](C)O)C(C)C)C(=O)N[C@@H](C)C(=O)N[C@@H](Cc1c[nH]c2ccccc12)C(=O)N[C@@H](CC(C)C)C(=O)N[C@H](C(=O)N[C@@H](CCCNC(=N)N)C(=O)NCC(=O)N[C@@H](CCCNC(=N)N)C(=O)NCC(=O)O)C(C)C`, on Albumin, the Activity result is “Not Active”.

For the compound `CCCCCCCCCCCCCCCC(=O)N[C@@H](CCC(=O)NCCCC[C@H](NC(=O)[C@H](C)NC(=O)[C@H](C)NC(=O)[C@H](CCC(N)=O)NC(=O)CNC(=O)[C@H](CCC(=O)O)NC(=O)[C@H](CC(C)C)NC(=O)[C@H](Cc1ccc(O)cc1)NC(=O)[C@H](CO)NC(=O)[C@H](CO)NC(=O)[C@@H](NC(=O)[C@H](CC(=O)O)NC(=O)[C@H](CO)NC(=O)[C@@H](NC(=O)[C@H](Cc1ccccc1)NC(=O)[C@@H](NC(=O)CNC(=O)[C@H](CCC(=O)O)NC(=O)[C@H](C)NC(=O)[C@@H](N)Cc1cnc[nH]1)[C@@H](C)O)[C@@H](C)O)C(C)C)C(=O)N[C@@H](CCC(=O)O)C(=O)N[C@@H](Cc1ccccc1)C(=O)N[C@H](C(=O)N[C@@H](C)C(=O)N[C@@H](Cc1c[nH]c2ccccc12)C(=O)N[C@@H](CC(C)C)C(=O)N[C@H](C(=O)N[C@@H](CCCNC(=N)N)C(=O)NCC(=O)N[C@@H](CCCNC(=N)N)C(=O)NCC(=O)O)C(C)C)[C@@H](C)CC)C(=O)O` [LIRAGLUTIDE], in data set [3], the Vd came out at 0.0674 L/kg. Further, the bioavailability in [4] stood at 66%. The clearance in [5] was 3.8 mL/h/kg. In data set [6], this compound gave an MRT of 23 h. Besides, the half-life in [7] is 12.4 h.

Turning to SEMAGLUTIDE [listing 2 of 2 here], the figures for the t1/2 in the data set with Sus scrofa [8] and in the data set filed under Homo sapiens were 46.1 h and 165 h, respectively. The EC50 at Mus musculus [9] was under 2 nmol/kg. The compound also came in with a F in the data set on Sus scrofa [10] of 94%. Further, the mean residence time (MRT) in the data set on Sus scrofa [11] is 63.6 h. Besides, in the data set with Sus scrofa [12], the Vz was determined as 0.1019 L/kg. Moreover, in the data set on Sus scrofa [13], the Tmax was found to be 12 h. The compound also returned a CL with Sus scrofa [14] of 1.6 mL/h/kg.

The compound `CCCCCCCCCCCCCCCCCCCC(=O)N[C@@H](CCC(=O)NCCOCCOCC(=O)NCCOCCOCC(=O)NCCCC[C@H](NC(=O)[C@H](C)NC(=O)[C@H](C)NC(=O)[C@H](CCC(N)=O)NC(=O)CNC(=O)[C@H](CCC(=O)O)NC(=O)[C@H](CC(C)C)NC(=O)[C@H](Cc1ccc(O)cc1)NC(=O)[C@H](CO)NC(=O)[C@H](CO)NC(=O)[C@@H](NC(=O)[C@H](CC(=O)O)NC(=O)[C@H](CO)NC(=O)[C@@H](NC(=O)[C@H](Cc1ccccc1)NC(=O)[C@@H](NC(=O)CNC(=O)[C@H](CCC(=O)O)NC(=O)C(C)(C)NC(=O)[C@@H](N)Cc1c[nH]cn1)[C@@H](C)O)[C@@H](C)O)C(C)C)C(=O)N[C@@H](CCC(=O)O)C(=O)N[C@@H](Cc1ccccc1)C(=O)N[C@H](C(=O)N[C@@H](C)C(=O)N[C@@H](Cc1c[nH]c2ccccc12)C(=O)N[C@@H](CC(C)C)C(=O)N[C@H](C(=O)N[C@@H](CCCNC(=N)N)C(=O)NCC(=O)N[C@@H](CCCNC(=N)N)C(=O)NCC(=O)O)C(C)C)[C@@H](C)CC)C(=O)O` came in with an EC50 in data set [15] of 0.0048 nM. The IC50 in [16] came to 0.88 nM; in data set [17], 0.18 nM.

The compound `CC[C@H](C)[C@H](NC(=O)[C@H](Cc1ccccc1)NC(=O)[C@H](CCC(=O)O)NC(=O)[C@H](CCCCNC(=O)COCCOCCNC(=O)COCCOCCNC(=O)CC[C@H](NC(=O)CCCCCCCCCCCCC(=O)O)C(=O)O)NC(=O)[C@H](C)NC(=O)[C@H](C)NC(=O)[C@H](CCC(N)=O)NC(=O)CNC(=O)[C@H](CCC(=O)O)NC(=O)[C@H](CC(C)C)NC(=O)[C@H](Cc1ccc(O)cc1)NC(=O)[C@H](CO)NC(=O)[C@H](CO)NC(=O)[C@@H](NC(=O)[C@H](CC(=O)O)NC(=O)[C@H](CO)NC(=O)[C@@H](NC(=O)[C@H](Cc1ccccc1)NC(=O)[C@@H](NC(=O)CNC(=O)[C@H](CCC(=O)O)NC(=O)C(C)(C)NC(=O)[C@@H](N)Cc1c[nH]cn1)[C@@H](C)O)[C@@H](C)O)C(C)C)C(=O)N[C@@H](C)C(=O)N[C@@H](Cc1c[nH]c2ccccc12)C(=O)N[C@@H](CC(C)C)C(=O)N[C@H](C(=O)N[C@@H](CCCNC(=N)N)C(=O)NCC(=O)N[C@@H](CCCNC(=N)N)C(=O)NCC(=O)O)C(C)C` returned an EC50 in data set [15] of 0.0157 nM. Besides, the concentration for half-maximal inhibition (IC50) in data set [16] was 8.87 nM; in [17], 2.65 nM.
